This is an account of results in ChEMBL document CHEMBL2331363, “Synthesis of a 2,4,6-trisubstituted 5-cyano-pyrimidine library and evaluation of its immunosuppressive activity in a Mixed Lymphocyte Reaction assay” (Bioorg Med Chem, 2013).

Series [1] addresses Ribosomal protein S6 kinase alpha-6 (Homo sapiens) (UniProt Q9UK32). Kind of series: Binding affinity to RSK4 (unknown origin) at 10 uM relative to control.
The nature of series [2]: Cytotoxicity against human Jurkat T cells after 48 hrs by WST1 assay. The format is cell-based. A digest of the protocol:
(§1)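 Jurkat T cells were seeded at 5.10⁴ cells per well and exposed to serial compound dilutions for 48 h at 37 °C and 5% CO₂. Part of the medium was removed, WST-1 tetrazolium salt was added, and cells were incubated further. Absorbance was read at 450 nm. Results are % cytotoxicity at each concentration, with CC₅₀ calculated.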

The target of series [3] is Serine/threonine-protein kinase 10 (Homo sapiens) (UniProt O94804). Kind of series: Binding affinity to LOK (unknown origin) at 10 uM relative to control.
Series [4] can be described thus: Immunosuppressive activity in human RPMI1788 cells cocultured with human PBMC assessed as inhibition of [3H]thymidine incorporation at 10 uM incubated for 6 days prior to [3H]thymidine addition measured after 18 hrs by liquid scintillation counting. Type of series: functional. The settings on record: RPMI-1788. A digest of the protocol:
(§2)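 Effector PBMCs from heparinized healthy-donor blood were isolated over Lymphoprep and held at 1.2 × 10⁶ cells/mL in RPMI-1640 with 10% heat-inactivated FCS. Mitomycin-treated stimulator cells were at 0.45 × 10⁶ cells/mL. Cells were mixed with diluted compound and cultured at 37 °C, 5% CO₂. (methyl-³H)thymidine was added for the final 18 h, and filter-harvested cpm were counted by scintillation. Compounds were screened at one concentration, then dose-response IC₅₀ was determined. Values are means of two independent experiments.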

Series [5] is described as follows: Growth inhibition of human Jurkat T cells at 10 uM after 48 hrs by WST1 assay. Type of series: cell-based. In a few lines: as §1
For series [6], the target named is Serine/threonine-protein kinase B-raf (Homo sapiens) (UniProt P15056). Kind of series: Binding affinity to BRAF (unknown origin) at 10 uM relative to control.
The target in series [7] is T1, Receptor-interacting serine/threonine-protein kinase 4 (Homo sapiens) (UniProt P57078).
T1 sequence (whole entry): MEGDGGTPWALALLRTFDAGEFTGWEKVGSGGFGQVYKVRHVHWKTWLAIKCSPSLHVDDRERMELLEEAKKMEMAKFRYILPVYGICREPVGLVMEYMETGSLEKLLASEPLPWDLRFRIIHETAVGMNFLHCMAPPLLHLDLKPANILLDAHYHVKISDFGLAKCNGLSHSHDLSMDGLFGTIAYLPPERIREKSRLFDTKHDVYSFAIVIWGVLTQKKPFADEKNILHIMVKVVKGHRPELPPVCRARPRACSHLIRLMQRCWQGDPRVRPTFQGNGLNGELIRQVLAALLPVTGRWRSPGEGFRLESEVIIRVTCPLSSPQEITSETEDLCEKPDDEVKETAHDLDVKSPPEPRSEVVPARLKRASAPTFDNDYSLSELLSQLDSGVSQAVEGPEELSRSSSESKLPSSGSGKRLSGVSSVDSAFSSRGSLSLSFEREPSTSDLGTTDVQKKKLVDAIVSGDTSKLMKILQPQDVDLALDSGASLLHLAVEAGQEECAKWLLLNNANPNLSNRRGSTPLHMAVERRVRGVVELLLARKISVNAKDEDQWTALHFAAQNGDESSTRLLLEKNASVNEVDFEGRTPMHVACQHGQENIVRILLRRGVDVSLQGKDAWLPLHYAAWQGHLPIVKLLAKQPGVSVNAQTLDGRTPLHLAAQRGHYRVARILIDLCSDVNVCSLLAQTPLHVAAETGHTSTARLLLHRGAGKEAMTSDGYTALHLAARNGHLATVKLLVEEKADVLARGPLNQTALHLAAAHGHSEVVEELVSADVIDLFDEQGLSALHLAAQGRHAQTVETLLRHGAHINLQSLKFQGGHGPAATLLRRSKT
Kind of series: Binding affinity to RIPK4 (unknown origin) at 10 uM relative to control.

Series [8] addresses Serine/threonine-protein kinase mTOR (Homo sapiens) (UniProt P42345). Kind of series: Inhibition of mTOR (unknown origin) at 10 uM.
Series [9] in a line: Immunosuppressive activity in human RPMI1788 cells cocultured with human PBMC assessed as inhibition of [3H]thymidine incorporation incubated for 6 days prior to [3H]thymidine addition measured after 18 hrs by liquid scintillation counting. The format is functional, cell-based. To be noted: RPMI-1788. In a few lines:
as §2

Series [10] addresses T2, Inhibitor of nuclear factor kappa-B kinase subunit beta (Homo sapiens) (UniProt O14920).
T2 sequence (whole entry): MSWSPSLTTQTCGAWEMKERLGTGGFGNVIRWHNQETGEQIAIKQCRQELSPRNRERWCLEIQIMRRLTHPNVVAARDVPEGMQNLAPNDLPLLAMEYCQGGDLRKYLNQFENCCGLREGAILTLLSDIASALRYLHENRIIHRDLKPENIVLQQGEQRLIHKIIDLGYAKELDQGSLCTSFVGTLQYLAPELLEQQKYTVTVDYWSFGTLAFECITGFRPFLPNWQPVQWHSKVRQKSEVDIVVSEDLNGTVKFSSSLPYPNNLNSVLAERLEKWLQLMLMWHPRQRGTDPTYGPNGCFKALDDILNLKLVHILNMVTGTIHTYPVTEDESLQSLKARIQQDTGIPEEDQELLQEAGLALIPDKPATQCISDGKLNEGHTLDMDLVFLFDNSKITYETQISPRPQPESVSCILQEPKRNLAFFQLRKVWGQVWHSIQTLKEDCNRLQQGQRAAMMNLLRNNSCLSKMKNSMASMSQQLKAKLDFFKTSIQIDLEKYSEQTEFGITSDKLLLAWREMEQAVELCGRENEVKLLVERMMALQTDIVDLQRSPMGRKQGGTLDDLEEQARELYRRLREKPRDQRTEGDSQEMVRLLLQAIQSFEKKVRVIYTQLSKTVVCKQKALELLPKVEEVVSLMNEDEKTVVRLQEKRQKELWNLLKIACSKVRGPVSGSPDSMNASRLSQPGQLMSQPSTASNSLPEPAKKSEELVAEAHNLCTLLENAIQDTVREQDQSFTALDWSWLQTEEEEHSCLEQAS
Kind of series: Binding affinity to IKKbeta (unknown origin) at 10 uM relative to control.

The target in series [11] is T3, Inhibitor of nuclear factor kappa-B kinase subunit alpha (Homo sapiens) (UniProt O15111).
T3 sequence (whole entry): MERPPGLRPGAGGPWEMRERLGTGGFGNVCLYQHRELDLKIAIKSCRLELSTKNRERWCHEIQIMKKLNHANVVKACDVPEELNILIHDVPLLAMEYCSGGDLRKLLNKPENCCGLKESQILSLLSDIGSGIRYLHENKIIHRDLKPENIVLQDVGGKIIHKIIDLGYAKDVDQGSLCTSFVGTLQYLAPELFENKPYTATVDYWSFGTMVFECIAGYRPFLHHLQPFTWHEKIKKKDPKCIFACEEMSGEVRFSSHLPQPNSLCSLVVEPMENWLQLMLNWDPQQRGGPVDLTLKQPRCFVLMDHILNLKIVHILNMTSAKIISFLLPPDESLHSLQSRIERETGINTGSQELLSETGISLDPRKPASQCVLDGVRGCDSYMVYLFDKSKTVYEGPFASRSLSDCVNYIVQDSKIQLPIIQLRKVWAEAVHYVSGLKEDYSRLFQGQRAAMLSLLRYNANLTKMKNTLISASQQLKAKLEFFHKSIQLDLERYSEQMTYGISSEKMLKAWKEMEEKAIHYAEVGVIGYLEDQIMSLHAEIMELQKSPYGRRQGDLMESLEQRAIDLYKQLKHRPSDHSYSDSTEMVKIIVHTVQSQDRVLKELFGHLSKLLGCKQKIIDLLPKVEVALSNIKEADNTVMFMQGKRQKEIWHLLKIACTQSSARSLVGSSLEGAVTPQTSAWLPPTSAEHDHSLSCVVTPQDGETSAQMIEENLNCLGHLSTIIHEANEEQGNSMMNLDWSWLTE
Kind of series: Binding affinity to IKKalpha (unknown origin) at 10 uM relative to control.

Series [12] deals with Tyrosine-protein kinase JAK1 (Homo sapiens) (UniProt P23458). The series can be described thus: Binding affinity to JAK1 (unknown origin) at 10 uM relative to control.
Series [13] concerns Serine/threonine-protein kinase B-raf (Homo sapiens), P15056 [V600E]. The series can be described thus: Binding affinity to BRAF V600E mutant (unknown origin) at 10 uM relative to control.
Chain of Serine/threonine-protein kinase B-raf (Homo sapiens), P15056 [V600E] (P15056 whole entry V600E): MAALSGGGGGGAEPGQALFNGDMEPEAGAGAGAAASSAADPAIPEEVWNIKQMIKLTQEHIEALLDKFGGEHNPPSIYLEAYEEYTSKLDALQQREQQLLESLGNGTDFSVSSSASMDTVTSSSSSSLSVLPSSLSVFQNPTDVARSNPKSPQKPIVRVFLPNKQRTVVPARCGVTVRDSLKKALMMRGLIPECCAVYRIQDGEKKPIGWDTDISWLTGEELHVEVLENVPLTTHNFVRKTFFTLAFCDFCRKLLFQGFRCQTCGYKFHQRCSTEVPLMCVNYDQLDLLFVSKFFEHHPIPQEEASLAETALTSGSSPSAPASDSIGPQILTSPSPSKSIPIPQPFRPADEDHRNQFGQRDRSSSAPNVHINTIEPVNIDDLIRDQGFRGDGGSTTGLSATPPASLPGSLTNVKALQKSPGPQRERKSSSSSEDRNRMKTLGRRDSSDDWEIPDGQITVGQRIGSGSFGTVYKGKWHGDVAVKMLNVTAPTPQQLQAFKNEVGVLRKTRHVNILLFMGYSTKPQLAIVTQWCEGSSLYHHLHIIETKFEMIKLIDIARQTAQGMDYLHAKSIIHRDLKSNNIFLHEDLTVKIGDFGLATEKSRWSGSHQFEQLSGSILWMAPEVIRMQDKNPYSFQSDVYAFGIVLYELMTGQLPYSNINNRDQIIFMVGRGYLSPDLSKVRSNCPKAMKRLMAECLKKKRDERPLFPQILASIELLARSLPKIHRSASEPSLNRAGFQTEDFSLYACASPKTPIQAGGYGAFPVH

Chain of Tyrosine-protein kinase JAK1 (Homo sapiens) (P23458 whole entry): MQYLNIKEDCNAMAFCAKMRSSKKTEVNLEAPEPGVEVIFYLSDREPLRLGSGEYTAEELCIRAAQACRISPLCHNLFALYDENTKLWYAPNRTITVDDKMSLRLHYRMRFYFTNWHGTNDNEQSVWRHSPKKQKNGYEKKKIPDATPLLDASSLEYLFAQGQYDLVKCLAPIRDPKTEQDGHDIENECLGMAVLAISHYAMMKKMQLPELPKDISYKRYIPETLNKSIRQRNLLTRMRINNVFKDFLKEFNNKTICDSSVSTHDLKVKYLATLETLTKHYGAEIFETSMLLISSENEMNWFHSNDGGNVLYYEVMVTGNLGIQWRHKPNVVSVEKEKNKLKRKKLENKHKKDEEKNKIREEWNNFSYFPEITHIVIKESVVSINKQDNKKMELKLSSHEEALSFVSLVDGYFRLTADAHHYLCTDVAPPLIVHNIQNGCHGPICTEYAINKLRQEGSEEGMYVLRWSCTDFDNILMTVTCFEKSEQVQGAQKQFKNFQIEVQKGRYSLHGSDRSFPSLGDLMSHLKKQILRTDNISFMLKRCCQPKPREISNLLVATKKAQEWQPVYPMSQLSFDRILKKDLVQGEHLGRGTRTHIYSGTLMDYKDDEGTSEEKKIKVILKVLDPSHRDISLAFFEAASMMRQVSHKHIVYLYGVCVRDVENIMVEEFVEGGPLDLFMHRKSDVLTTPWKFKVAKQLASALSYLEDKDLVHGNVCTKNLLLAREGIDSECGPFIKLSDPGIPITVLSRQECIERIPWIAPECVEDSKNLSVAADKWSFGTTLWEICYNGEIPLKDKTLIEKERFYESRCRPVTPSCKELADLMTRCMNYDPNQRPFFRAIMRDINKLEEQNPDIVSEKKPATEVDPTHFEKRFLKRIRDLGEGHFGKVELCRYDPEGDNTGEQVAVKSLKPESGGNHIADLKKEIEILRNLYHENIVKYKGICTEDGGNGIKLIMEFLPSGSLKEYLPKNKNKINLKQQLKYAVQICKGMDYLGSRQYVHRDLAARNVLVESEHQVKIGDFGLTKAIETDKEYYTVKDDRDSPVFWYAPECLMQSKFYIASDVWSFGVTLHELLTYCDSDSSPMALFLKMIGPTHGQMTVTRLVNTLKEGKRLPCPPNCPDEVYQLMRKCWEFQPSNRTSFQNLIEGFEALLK
Chain of Serine/threonine-protein kinase B-raf (Homo sapiens) (P15056 whole entry): as the sequence (P15056 whole entry V600E) above, with E600V counted along it
Chain of Serine/threonine-protein kinase 10 (Homo sapiens) (O94804 whole entry, looked up): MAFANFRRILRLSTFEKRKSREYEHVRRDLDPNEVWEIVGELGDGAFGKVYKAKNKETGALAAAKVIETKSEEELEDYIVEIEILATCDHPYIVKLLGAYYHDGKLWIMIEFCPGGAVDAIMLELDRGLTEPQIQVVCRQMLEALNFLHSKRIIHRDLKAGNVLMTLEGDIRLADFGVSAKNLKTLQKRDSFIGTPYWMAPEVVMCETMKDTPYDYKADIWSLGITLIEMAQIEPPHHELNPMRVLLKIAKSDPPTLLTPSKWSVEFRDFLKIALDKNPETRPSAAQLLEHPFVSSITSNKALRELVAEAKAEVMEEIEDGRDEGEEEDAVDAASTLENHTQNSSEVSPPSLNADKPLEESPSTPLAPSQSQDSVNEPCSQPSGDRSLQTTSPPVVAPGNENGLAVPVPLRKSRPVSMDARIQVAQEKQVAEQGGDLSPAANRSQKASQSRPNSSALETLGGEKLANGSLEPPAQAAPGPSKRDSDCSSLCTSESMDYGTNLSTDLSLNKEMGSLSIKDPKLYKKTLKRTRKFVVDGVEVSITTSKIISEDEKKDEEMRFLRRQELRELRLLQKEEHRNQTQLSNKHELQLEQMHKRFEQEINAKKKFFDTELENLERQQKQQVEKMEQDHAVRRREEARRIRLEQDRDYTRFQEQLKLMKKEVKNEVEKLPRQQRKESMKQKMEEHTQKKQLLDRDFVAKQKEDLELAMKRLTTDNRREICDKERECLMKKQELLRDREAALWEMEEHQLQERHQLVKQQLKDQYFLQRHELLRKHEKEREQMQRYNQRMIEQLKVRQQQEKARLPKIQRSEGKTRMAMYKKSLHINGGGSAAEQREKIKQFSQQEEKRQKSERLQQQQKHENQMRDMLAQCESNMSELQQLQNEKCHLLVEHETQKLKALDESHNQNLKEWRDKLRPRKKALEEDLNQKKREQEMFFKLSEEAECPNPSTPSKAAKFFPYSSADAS
Chain of Ribosomal protein S6 kinase alpha-6 (Homo sapiens) (Q9UK32 whole entry): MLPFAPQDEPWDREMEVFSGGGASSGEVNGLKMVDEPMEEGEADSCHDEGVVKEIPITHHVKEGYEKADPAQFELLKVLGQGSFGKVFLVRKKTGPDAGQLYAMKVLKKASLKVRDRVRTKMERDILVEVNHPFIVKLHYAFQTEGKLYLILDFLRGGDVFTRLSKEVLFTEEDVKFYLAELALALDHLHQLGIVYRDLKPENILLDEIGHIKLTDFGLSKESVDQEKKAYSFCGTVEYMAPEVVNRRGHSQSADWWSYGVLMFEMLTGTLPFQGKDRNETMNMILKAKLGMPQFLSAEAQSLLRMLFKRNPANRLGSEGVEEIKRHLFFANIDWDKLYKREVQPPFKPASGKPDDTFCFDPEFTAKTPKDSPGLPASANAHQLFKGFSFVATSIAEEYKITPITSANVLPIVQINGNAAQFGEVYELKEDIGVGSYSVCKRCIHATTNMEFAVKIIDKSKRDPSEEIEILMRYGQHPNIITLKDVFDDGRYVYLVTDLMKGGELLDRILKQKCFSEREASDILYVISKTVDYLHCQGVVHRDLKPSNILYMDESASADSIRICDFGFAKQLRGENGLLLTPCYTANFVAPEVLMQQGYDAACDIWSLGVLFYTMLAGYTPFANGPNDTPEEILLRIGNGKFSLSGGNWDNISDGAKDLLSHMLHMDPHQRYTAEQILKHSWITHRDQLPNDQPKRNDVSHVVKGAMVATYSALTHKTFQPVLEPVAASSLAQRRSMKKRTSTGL

Take `COc1ccc(-c2nc(SCc3ccccc3)nc(N3CCOCC3)c2C#N)cc1`: the Activity in [1] is 35%; in series [3], 45%; in series [6] it was 34%; in [7], 43%; in series [10] it was 48%; in series [11] it was 44%. In addition, the values for the Activity in [12] and in [13] were 39% and 28%, respectively. The compound also displayed a CC50 at 48 h in [2] above 10 µM. Also, the inhibition at 10 µM in series [4] was determined as 90%. This compound also gave an inhibition at 48 h, 10 µM in series [5] of 10%. Also, the inhibition in series [8] was determined as 10%. Also, the IC50 in [9] came to 1.6 µM.

Compound `CCCCCCSc1nc(-c2ccc(OC)cc2)c(C#N)c(N2CCOCC2)n1` registered a CC50 at 48 h in series [2] above 10 µM. For the same compound, the inhibition at 10 µM in series [4] came out at 69%. This compound also yielded an inhibition at 48 h, 10 µM in [5] of 13%. In addition, in series [9], the IC50 stood at 5.3 µM.

Compound `N#Cc1c(-c2cccc(Cl)c2)nc(SCc2ccccc2)nc1N1CCOCC1` gave a CC50 at 48 h in [2] above 10 µM. Further, in series [4], the inhibition at 10 µM was found to be 80%. The inhibition at 48 h, 10 µM in series [5] came to 15%. Also, the IC50 in series [9] turned out to be 5.5 µM.

In series [2], `COc1ccc(-c2nc(SCc3ccccc3)nc(NCc3ccccc3)c2C#N)cc1` displayed a CC50 at 48 h above 10 µM. The inhibition at 10 µM in [4] was found to be 73%. In [5], this compound gave an inhibition at 48 h, 10 µM of 5%. Also, in series [9], the IC50 was 2.5 µM.
